hDAT+cocaine: changed human dopamine transporter uptake under cocaine IC80. LLC-PK1 hDAT cells, [14C]-dopamine uptake with cocaine IC80; actives deviate in either direction. B-score at 10 µM. 1.3% of 110,000 active. Q01959. AID 449768;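 active means Z score or B-score, a plate-position-corrected score, falls beyond the plate's 99.7% confidence bounds, in either direction; inactive means both scores lie inside the 99.7% bounds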;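 further: scored against the spread of the other compound wells on the same plate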
PTPN22 inh 2: inhibitors of human LYP (PTPN22) phosphatase; inhibition, % at 2 µM; Q9Y2R2; recombinant LYP catalytic domain, DiFMUP fluorescence; 0.21% of 96,000 active;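 active means inhibition at 2 µM at or above a set limit, the screen mean plus 3 SD, cut at about 24% in these data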;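 further: 0% = DMSO with enzyme and 100% = enzyme fully blocked by orthovanadate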
PLK1 kinase inh: inhibitors of human PLK1 kinase; AID 619; inhibition, % at 10 µM; recombinant PLK1 kinase, TR-FRET peptide phosphorylation; P53350; 0.53% of 97,000 active;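 active means inhibition of 50% or more in the single-concentration screen; inactive means inhibition below 50%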;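 further: 0% = DMSO max control and 100% = H-89 dihydrochloride min control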
Target sequence (P53350 whole entry, looked up): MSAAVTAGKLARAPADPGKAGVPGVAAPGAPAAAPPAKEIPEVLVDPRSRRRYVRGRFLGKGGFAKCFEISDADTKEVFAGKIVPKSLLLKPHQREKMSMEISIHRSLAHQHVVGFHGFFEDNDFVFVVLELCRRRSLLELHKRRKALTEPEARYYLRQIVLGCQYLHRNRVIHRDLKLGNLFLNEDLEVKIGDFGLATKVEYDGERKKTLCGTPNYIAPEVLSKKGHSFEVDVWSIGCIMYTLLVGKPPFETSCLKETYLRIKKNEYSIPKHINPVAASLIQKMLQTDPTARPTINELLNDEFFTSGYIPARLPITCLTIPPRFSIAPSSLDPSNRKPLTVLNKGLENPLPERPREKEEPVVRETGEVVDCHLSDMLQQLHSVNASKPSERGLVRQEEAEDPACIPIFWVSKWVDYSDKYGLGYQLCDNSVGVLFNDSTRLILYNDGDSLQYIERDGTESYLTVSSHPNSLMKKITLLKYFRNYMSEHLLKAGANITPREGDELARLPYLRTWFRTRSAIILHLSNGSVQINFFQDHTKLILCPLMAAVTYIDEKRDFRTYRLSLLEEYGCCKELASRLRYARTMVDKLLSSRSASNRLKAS
Plk1 PBD FP: inhibitors of human Plk1 polo box domain binding; P53350; Plk1 PBD phosphopeptide binding, fluorescence polarization; inhibition, %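 (tested at about 20 µM)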; 0.13% of 97,000 active; AID 693; in the data active means inhibition above about 34%, passing the limit was not always enough
LYP act: activators of human LYP (PTPN22) phosphatase; Q9Y2R2; recombinant LYP, DiFMUP fluorescence; 0 = plate median, 100 = signal doubled; activation, % at 2 µM; 0.11% of 96,000 active; AID 697;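 active means activation at 2 µM above a set limit, the mean plus 5 SD, cut at about 37% in these data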
Rev-RRE block: HIV Rev-RRE protein-RNA interaction inhibition | Rev peptide-RRE RNA binding, FRET | inhibition, % at 8 µM | P05866 | 0.79% of 97,000 active | AID 704;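 active means inhibition above the screen-wide mean plus 3 SD, cut at about 35% in these data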;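 further: 0% = median DMSO wells and 100% = median Neomycin B control wells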
Target sequence (P05866 whole entry, looked up): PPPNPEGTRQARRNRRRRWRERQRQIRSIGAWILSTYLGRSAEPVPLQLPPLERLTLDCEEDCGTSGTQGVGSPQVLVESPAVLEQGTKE
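Test system – labelled RRE RNA duplex and labelled Rev peptide · Signal – fluorescein-to-Cy5 FRET, 480 nm excitation · Evaluation – % inhibition of FRET ratio versus controls · Benchmarks – DMSO low control, neomycin B high control · Incubation – 5 min RNA-compound premix plus 15 min binding step, 25 °C · Medium – HEPES pH 7.5 salt buffer with EDTA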
Numbers without * were called inactive; . = not tested or not shown; [ ] = another dose, or the depositor's remark. The list is not random: actives were taken first. Their share in the collection is about 2.7%.

SMILES	hDAT+cocaine	PTPN22 inh 2	PLK1 kinase inh	Plk1 PBD FP	LYP act	Rev-RRE block
Cc1csc(NC(=O)CSc2nnc(-c3ccccn3)n2-c2ccc(C)c(C)c2)n1	2.68*	-3.4	-14.4	-3.4	2.3	1.0
O=C(CN1C(=O)C2CC=CCC2C1=O)Nc1ccc(S(=O)(=O)NC2=NCCCCC2)cc1 (stereo not given)	-8.14*	-8.8	-11.0	13.2	7.9	2.2
CCO[C@H]1OC(C(=O)N2CCN(C)CC2)=C[C@@H](c2ccc(Br)cc2)[C@@H]1CCCO	-1.52	.	.	.	.	.
CC(C)(C)c1cc(-c2ccco2)c(C#N)c(SCC#N)n1	1.05	-0.5	-5.1	2.1	0.1	0.1
O=C(c1ccccc1[N+](=O)[O-])N1CCC(Cc2ccccc2)CC1	0.419	4.5	-8.9	-5.8	-0.9	8.5
O=C(CSc1nnc(-c2ccccc2Br)o1)N1CCc2ccccc2C1	2.88*	.	.	.	.	.
Cc1ccc2nc(/C(C#N)=C\c3ccc([N+](=O)[O-])o3)[nH]c2c1	0.00647	8.9	-32.2	-64.9	-6.7	64.4*[fluorescence artefact?]
COc1ccccc1OC(=O)c1cc(Cl)nc2ccccc12	-1.03	-8.3	-24.2	15.2	6.0	3.2
CC(=NC1CCCCC1)C1=C(O)c2ccccc2C1=O	2.01*	1.5	2.7	27.0	-4.0	5.2
Cc1sc2c(c1C)c(=O)nc1scc(C)n12	.	-2.3	-17.7	-3.8	2.1	6.6
COc1cc(OC)cc(-c2nc3ccccc3s2)c1	-0.408	-0.2	2.6	-8.5	2.9	15.2
C=CCNC(=O)c1ccc2c(c1)S(=O)(=O)c1ccccc1C2=O	0.118	.	.	.	.	.
Cc1cc(-c2csc(N)n2)c(C)n1CCc1ccccc1	-0.51	9.3	-11.7	-19.7	-11.4	20.4
Clc1ccc(-c2cn3cccnc3n2)cc1Cl	-0.494	-10.9	-8.6	-26.8	9.2	39.2*
CC1CCN(CC(=O)Nc2cccc([N+](=O)[O-])c2)CC1	-2.77*	10.3	-0.2	12.1	-7.0	0.7
O=C(O)C1CC=CCC1C(=O)Nc1ccc(S(=O)(=O)N2CCCc3ccccc32)cc1 (stereo not given)	1.34*	7.5	-16.6	14.3	-10.7	3.8
Cc1[nH]nc2c1C(c1ccsc1)C(C#N)=C(N)O2 (stereo not given)	0.545	-9.8	52.0*	-2.3	8.3	8.6
CN(C)C(CNS(=O)(=O)c1ccc(Br)cc1)c1cccnc1 (stereo not given)	-8.89*	4.2	-12.9	5.3	-0.6	6.2
Cc1cc(-c2csc(N)n2)c(C)n1CCC(C)C	1.29	28.2*	-1.4	5.4	-28.6	16.7
CS(=O)(=O)N(CCc1ccccc1)CC(=O)N1CCN(c2ccc(F)cc2)CC1	-0.876	2.3	-13.5	10.9	-2.8	9.6
CCN(CC)CCNc1nc(-c2ccccc2)c2c(c1C#N)CC(C)(C)OC2	0.00879	-6.1	-0.4	3.0	5.7	2.7
Oc1ccccc1NCC(O)Cn1ccc2ccccc21 (stereo not given)	-0.806	-3.8	-0.2	-5.8	3.7	62.8*
CCCC1(C(=O)OC)NC(c2cccc(F)c2)C2C(=O)N(CC)C(=O)C21 (stereo not given)	0.746	.	.	.	.	.
CCOC(=O)C1CCN(C(=O)CCCN2C(=O)c3ccccc3C2=O)CC1	0.631	-9.4	-14.6	5.4	9.9	3.4
CCOc1ccc(OCC)c(NC(=O)CSc2nc3c(c(=O)n(C)c(=O)n3C)n2C(C)C)c1	3.03*	-17.0	-6.1	-17.4	14.6	7.8
SMILES	hDAT+cocaine	PTPN22 inh 2	PLK1 kinase inh	Plk1 PBD FP	LYP act	Rev-RRE block
O=C1c2ccccc2-c2cccc(NS(=O)(=O)c3ccc(C(F)(F)F)cc3)c21	-1.03	9.6	-9.0	-42.5	-8.2	100.4*[fluorescence artefact?]
CN(C)c1ccc(/C=N/N2C(=S)SC(C)(C)C2N(O)C(=O)Nc2ccc([N+](=O)[O-])cc2)cc1 (stereo not given)	-1.23	-20.7	-14.5	-15.0	20.5	-4.2
COc1ccc(Oc2nc3ccccc3n(C)c2=O)cc1	1.22	-12.1	-2.7	17.4	9.4	1.9
Cc1ccc(C(=O)NCCN2C3=NC[C@H](C(C)C)N3C[C@H]2Cc2ccc(O)cc2)cc1Br	-0.502	.	.	.	.	.
COc1ccc(CCN2C(=O)c3[nH]nc(-c4ccccc4O)c3C2c2cccc(O)c2)cc1OC (stereo not given)	2.71*	-2.9	3.0	-6.0	0.7	13.9
CC(C)(C)C(=O)/C(=C\c1ccc([N+](=O)[O-])cc1)n1cncn1	-0.747	3.1	-6.9	4.5	-2.5	-1.3
Cc1[nH]nc2c1C(c1ccc3c(c1)OCO3)C(C#N)=C(N)O2 (stereo not given)	-1.48	-2.4	39.5	-18.7	-1.1	9.5
CCc1ccccc1NC(=O)CSc1nc(-c2ccccc2)nn1C(=O)c1cccc([N+](=O)[O-])c1	5.36*	0.1	-8.4	6.2	2.5	4.7
COc1cc2ccccc2cc1C(=O)Nc1ccc(Cc2ccncc2)cc1	0.153	-4.1	3.1	-21.3	5.8	1.8
CCOc1ccc2[nH]c(=O)c(CN(Cc3nnnn3Cc3ccco3)C3CCCCC3)cc2c1	-0.247	10.0	-0.4	-16.4	-12.0	60.1*
CCOC(=O)/C(C#N)=C1/SC(CC)C(=O)N1c1ccc(C)cc1 (stereo not given)	-2.8*	-3.3	-6.5	-0.1	2.4	5.2
COc1ccc(C2c3c(-c4cc(Cl)c(C)cc4O)n[nH]c3C(=O)N2Cc2cccnc2)cc1OC (stereo not given)	2.96*	-5.8	5.6	2.3	4.7	5.6
CCCCOc1cccc(NC(=O)CSc2nccn2C)c1	2.74*	13.8	-14.2	16.9	-14.2	2.4
O=c1[nH]c2ccc(Cl)cc2c(-c2ccccc2)c1SC(=S)N1CCCCC1	3.42*	3.8	-2.0	16.5	-2.7	-2.6
Cc1ccc(NC2=NCC(=O)N2Cc2ccc3c(c2)OCO3)cc1	0.896	.	.	.	.	.
Cc1ccc([C@@H]2C3COCC=C3C(C#N)=C(N)C2(C#N)C#N)o1 (stereo not given in full)	-0.288	-5.5	-0.8	-17.2	5.3	41.6*
COc1ccc([N+](=O)[O-])cc1COc1cc(C)cc2oc(=O)cc(-c3ccccc3)c12	-0.487	6.2	9.0	-28.2	-8.1	7.5
CC1(C)Cc2c(C#N)c(NCCCO)nc(-c3ccccc3)c2CO1	0.977	.	66.8*	-5.4	.	4.4
COc1ccc(Br)cc1CNC(=O)CCN1C(=O)COc2ccccc21	0.559	.	.	.	.	.
O=C(Nc1ccc(N2CCCC2)c(Cl)c1)c1ccc2c(c1)OCCO2	0.149	-13.9	-0.7	-3.0	13.2	5.4
CCOC(=O)c1c2n(c3c(NCc4ccccc4)ncnc13)CCCC2	2.26*	4.3	-4.3	-10.6	-5.4	8.6
COC(=O)c1ccc2c(c1)C(C)(C)C(/C=C/c1ccccc1O)=[N+]2C	-3.58*	-5.5	-13.8	7.6	3.4	78.6*[fluorescence artefact?]
CC(C)NC(=O)CN1CCN(c2ncccn2)CC1	-0.0321	1.4	-6.1	1.6	-0.9	2.9
O=C(CSc1cccc(C(F)(F)F)c1)Nc1ccc(Cl)cc1Cl	0.872	5.5	-7.9	-37.8	-6.4	12.3

Assay outcomes from PubChem BioAssay.
